From article PMC2847151 (Neurogenetics, 2009)

Experiments:
Med25 expression = assay: Med25 qRT-PCR expression in sciatic nerve of treated Pmp22 transgenic; format: in vivo, rat
Summary of the method: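 Pmp22-transgenic rats received a progestin diet (20 mg/kg), a progesterone-receptor antagonist, or placebo (12, 12 and 8 animals). RNA was Trizol-extracted from sciatic nerve. Med25 was quantified by TaqMan qRT-PCR with unlabelled forward/reverse primers and a 5′-FAM probe, in triplicate, normalised to 18S rRNA run in parallel. Runs were repeated with GAPDH as the internal control.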

Pmp22 expression = conditions: peripheral nerves of Pmp22 transgenic rats; ref [31]; cited from earlier work
Pmp22 transgenic rats = conditions: progesterone antagonist, ref [31]; cited from earlier work
[1] = test system: SH3 domain of the Src-family kinase Lck (LckSH3); assay: Fluorescence titration binding of synthetic MED25 peptides to Lck SH3; conditions: AblSH3 vs LckSH3
[2] = molecular target: SH3 domain of Abl (AblSH3) (Homo sapiens, UniProt P00519); assay: Fluorescence titration binding of synthetic MED25 peptides to Abl SH3
SH3 domain of Abl (AblSH3), sequence (P00519 61-121 limits assumed): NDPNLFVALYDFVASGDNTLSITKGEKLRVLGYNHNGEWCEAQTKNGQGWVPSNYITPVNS

[3] = molecular target: SH3 domain of the Src-family kinase Lck (LckSH3) (Homo sapiens, UniProt P06239); assay: Fluorescence titration binding of synthetic MED25 peptides to Lck SH3
SH3 domain of the Src-family kinase Lck (LckSH3) (Homo sapiens, UniProt P06239), sequence (P06239 61-121 limits assumed): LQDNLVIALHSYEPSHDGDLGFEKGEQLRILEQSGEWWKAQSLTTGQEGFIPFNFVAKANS

For CN(C)c1ccc([C@H]2C[C@]3(C)[C@@H](CC[C@]3(O)CCCO)[C@@H]3CCC4=CC(=O)CCC4=C32)cc1 [onapristone], the “Med25 expression after treatment” value (Med25 expression; Pmp22^++/+ rats, onapristone) is listed as “no significant reducing effect”, the Pmp22 expression (Pmp22 expression) is listed as “decreases its expression” and the phenotype (Pmp22 transgenic rats) is listed as “improvement of the phenotype”.

In the case of CC(=O)[C@H]1CC[C@H]2[C@@H]3CCC4=CC(=O)CC[C@]4(C)[C@H]3CC[C@]12C [progesterone], the “Med25 expression after treatment” value (Med25 expression; Pmp22^++/+ male rats, progesterone 20 mg/kg diet) is given as “further increase of the Med25 expression” and the Pmp22 expression (Pmp22 expression) is given as “increases Pmp22 expression”.

In the case of “Ac-QLPPGPPGAPKPPPAS-NH2 [wild-type MED25, Ac-QLPPGPPGAPKPPPAS-CONH2]”, the “binding affinity Abl SH3 compared with Lck SH3 (specificity)” value [1] is reported as “significantly stronger to Abl than to Lck”.

In the case of “Ac-QLPPGPPGVPKPPPAS-NH2 [mutant, Ac-QLPPGPPGVPKPPPAS-CONH2]”, the Kd [2] is reported as 2.91 ± 0.66 µM, the “affinity for Abl SH3, effect of mutation” value ([2]; mutant vs wild-type peptide) is reported as “almost unaltered by the mutation” and the Kd [3] is reported as 5.38 ± 1.05 µM. The “binding affinity Abl SH3 compared with Lck SH3 (specificity)” value [1] was “very similar affinity”.
